Reference: ChEMBL document CHEMBL3997800, “Discovery of Multitarget Agents Active as Broad-Spectrum Antivirals and Correctors of Cystic Fibrosis Transmembrane Conductance Regulator for Associated Pulmonary Diseases” (J Med Chem, 2017)
pEC50, pIC50: −log10 of the molar value. Active and inactive are the calls of the source. No cut-off for these calls is given here.

Assays:
[1] = Inhibition of full length recombinant His6-tagged PI4K3beta (unknown origin) expressed in Sf9 insect cells using PI : PS as substrate in presence of [gamma-33P]-ATP by scintillation counting method; set-up: species or system Homo sapiens; settings: for pIC50: read-out: IC50
[2] = tested on: Cystic fibrosis transmembrane conductance regulator (Homo sapiens), P13569 [F508del]; test: Corrector activity at CFTR F508 deletion mutant (unknown origin) expressed in HEK293 cells assessed as increase in steady-state level of F508 deletion mutant at plasma membrane at 10 uM preincubated for 24 hrs followed by compound washout by pHTomato dye based fluorescence imaging method; assay type: cell-based
Method in brief: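 HEK293 cells were transiently transfected (Lipofectamine 2000) with F508del-CFTR-pHTomato plus co-expressed soluble eGFP, then kept 24 h at 37 °C. Next, 24 h at 30 °C with 10 μM drug. Imaging in pH 7.4 HEPES buffer, then extracellular pH shifted to ~6.5 (MES) and ~8.8 (Tris). The eGFP-normalized fluorescence rise (ΔF) estimates membrane CFTR.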

[3] = (§1) Inhibition of full length recombinant His6-tagged PI4K3alpha (unknown origin) expressed in Sf9 insect cells assessed as residual activity at 100 uM using PI : PS as substrate in presence of [gamma-33P]-ATP by scintillation counting method relative to control; settings: Homo sapiens
[4] = Selectivity index, ratio of CC50 for human RD cells assessed as change in cell morphology to EC50 for Enterovirus 71; assay type: toxicity; settings: read-out: Ratio CC50/EC50
Method in brief: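 SI is CC50/EC50. CC50 is from microscopically detected morphology change in uninfected RD cells and EC50 from the EV71 CPE-reduction assay in RD cells.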

[5] = target: PI3-kinase p110-alpha/p85-alpha (Homo sapiens) (UniProt P27986+P42336); test: as §1, with “recombinant human N-terminal” for “recombinant”, “PI3Kalpha (1 to 1068 residues)/full length human N-terminal myc-tagged P85alpha (1 to 724 residues)” for “PI4K3alpha (unknown origin)”
Echovirus E11 = test: Antiviral activity against Echovirus 11 after 2 to 3 days; assay type: functional; settings: Enterovirus B
enterovirus D68 = test: Antiviral activity against Enterovirus 68 after 2 to 3 days; assay type: functional
[6] = Selectivity index, ratio of CC50 for human RD cells to EC50 for Enterovirus 71; assay type: toxicity; settings: read-out: Ratio CC50/EC50
Method in brief: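 SI is CC50/EC50. CC50 is from the MTS assay on uninfected RD cells and EC50 from the EV71 CPE-reduction assay, both medians of three dose-response curves run in parallel.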

Poliovirus 1 = test: Antiviral activity against Poliovirus 1 after 2 to 3 days by cell based MTS assay; assay type: functional; settings: Enterovirus C
Method in brief: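 Vero cells seeded at 20 000/well in MEM with 2% FCS. Three 8-step 1:5 dilution series from 100 μM, then virus, then cells; 2–3 days until maximal CPE. Read-out: 5% MTS for 1.5 h at 37°C, absorbance at 498 nm, expressed as % of untreated controls. EC50 taken as the median of 3 dose-response curves.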

[7] = tested on: Cystic fibrosis transmembrane conductance regulator (Homo sapiens), P13569 [F508del]; test: Potentiator activity at CFTR F508 deletion mutant (unknown origin) expressed in HEK293 cells assessed as increase in aninon permeability at 10 uM […] by YFP probe based imaging method; assay type: cell-based
Coxsackievirus B3 = test: Antiviral activity against Coxsackievirus B3 after 2 to 3 days by cell based MTS assay; assay type: functional; settings: Enterovirus B
[8] = Cytotoxicity against human RD cells assessed as change in cell morphology by microscopic method; assay type: cell-based
Method in brief: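 Uninfected, compound-treated RD cells were inspected by microscope. CC50 was taken from microscopically detectable alteration of cell morphology.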

rhinovirus B14 = test: Antiviral activity against Rhinovirus 14 after 2 to 3 days by cell based MTS assay; assay type: functional; settings: for pEC50: Rhinovirus B, read-out: EC50
rhinovirus A2 = test: Antiviral activity against Rhinovirus 2 after 2 to 3 days by cell based MTS assay; assay type: functional; settings: for pEC50: Rhinovirus A, read-out: EC50
Enterovirus A71 [9] = test: Antiviral activity against Enterovirus 71 infected in RD cells assessed as reduction in virus-induced cytopathic effect incubated for 2 to 3 days; assay type: functional, cell-based; settings: for pEC50: Enterovirus A, RD, read-out: EC50
Method in brief: (§2)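 RD cells seeded at 20 000/well in MEM with 2% FCS and infected with EV71. Three 8-step 1:5 dilution series from 100 μM. Incubated 2-3 days until maximal CPE, then scored for CPE reduction. EC50 is the median of three dose-response curves.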

[10] = Cytotoxicity against human RD cells after 2 to 3 days by MTS method; assay type: cell-based
Method in brief: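 Uninfected RD cells, 20 000/well in 2% FCS medium, run in parallel with the antiviral assay. Three 8-step 1:5 dilution series from 100 μM, 2-3 days. Read-out by 5% MTS, 1.5 h at 37 °C, absorbance 498 nm, as % of untreated controls. CC50 is the 50% metabolic activity point, median of 3 curves.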

Enterovirus A71 [11] = test: Antiviral activity against Enterovirus 71 infected in RD cells assessed as reduction in virus-induced cytopathic effect; assay type: functional, cell-based; settings: Enterovirus A; method in brief: as §2

Cystic fibrosis transmembrane conductance regulator (Homo sapiens), P13569 [F508del], sequence (P13569 as listed by the source): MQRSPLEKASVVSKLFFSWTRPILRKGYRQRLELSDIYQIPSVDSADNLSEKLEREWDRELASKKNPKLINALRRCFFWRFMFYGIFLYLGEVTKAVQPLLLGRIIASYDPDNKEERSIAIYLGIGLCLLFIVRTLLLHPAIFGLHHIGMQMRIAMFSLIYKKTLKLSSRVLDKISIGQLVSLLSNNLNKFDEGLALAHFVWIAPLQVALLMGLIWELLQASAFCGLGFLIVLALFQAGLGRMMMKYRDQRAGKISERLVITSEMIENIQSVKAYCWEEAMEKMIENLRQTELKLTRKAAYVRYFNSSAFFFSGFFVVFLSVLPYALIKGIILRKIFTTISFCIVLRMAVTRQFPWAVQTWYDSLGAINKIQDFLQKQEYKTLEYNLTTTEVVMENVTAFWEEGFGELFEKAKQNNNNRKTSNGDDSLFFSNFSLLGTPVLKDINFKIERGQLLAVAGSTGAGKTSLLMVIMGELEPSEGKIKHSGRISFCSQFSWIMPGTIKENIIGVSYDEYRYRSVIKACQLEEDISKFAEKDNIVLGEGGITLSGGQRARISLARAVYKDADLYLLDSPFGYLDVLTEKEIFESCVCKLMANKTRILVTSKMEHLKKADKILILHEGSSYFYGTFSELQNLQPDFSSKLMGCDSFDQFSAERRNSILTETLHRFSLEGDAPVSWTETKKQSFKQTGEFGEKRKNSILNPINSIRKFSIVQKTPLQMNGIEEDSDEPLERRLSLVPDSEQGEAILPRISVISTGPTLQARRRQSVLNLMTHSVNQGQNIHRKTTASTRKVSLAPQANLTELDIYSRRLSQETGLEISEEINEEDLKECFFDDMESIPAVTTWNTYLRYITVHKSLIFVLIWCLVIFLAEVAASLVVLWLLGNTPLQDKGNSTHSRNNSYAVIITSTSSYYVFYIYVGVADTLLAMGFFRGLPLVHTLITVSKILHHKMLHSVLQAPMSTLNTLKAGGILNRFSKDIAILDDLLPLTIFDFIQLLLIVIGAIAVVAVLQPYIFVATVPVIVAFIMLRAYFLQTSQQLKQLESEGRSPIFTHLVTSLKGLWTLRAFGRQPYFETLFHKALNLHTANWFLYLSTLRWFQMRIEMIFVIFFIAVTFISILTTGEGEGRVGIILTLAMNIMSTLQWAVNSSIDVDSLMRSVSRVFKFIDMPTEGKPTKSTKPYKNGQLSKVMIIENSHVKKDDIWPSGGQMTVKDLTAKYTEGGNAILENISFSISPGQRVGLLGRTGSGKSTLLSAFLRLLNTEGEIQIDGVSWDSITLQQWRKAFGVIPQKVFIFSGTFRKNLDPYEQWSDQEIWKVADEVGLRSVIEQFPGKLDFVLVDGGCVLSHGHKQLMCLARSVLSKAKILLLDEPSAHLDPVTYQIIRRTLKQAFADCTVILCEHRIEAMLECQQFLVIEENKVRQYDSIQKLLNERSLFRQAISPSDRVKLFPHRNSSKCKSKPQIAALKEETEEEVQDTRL

SMILES	pIC50 [1]	Activity [3]	Activity [5]	selectivity ratio [6]	Activity [7]	pEC50 (Enterovirus A71 [9])	CC50 [10]	EC50 (Enterovirus A71 [9])	further results
CCC(=O)Nc1nc(C)c(-c2csc(Nc3cccc(C(C)=O)c3)n2)s1	6.57	72%	40%	26.6	inactive	6.42	10.1 µM	–	Activity [2]: Active; selectivity ratio [4]: 23.6; pEC50 (Echovirus E11): 6.01; EC50 (enterovirus D68): Not Active; pEC50 (Poliovirus 1): > 5.82; pEC50 (Coxsackievirus B3): 5.67; CC50 [8]: 6.37 µM; EC50 (rhinovirus B14): Not Active; pEC50 (rhinovirus A2): < 3.59
CC(=O)c1cccc(Nc2nc(-c3sc(NC(=O)Nc4ccccc4)nc3C)cs2)c1	5.11	–	–	–	–	–	–	Not Active	–
CCC(=O)Nc1nc(C)c(-c2csc(Nc3ccc(N(C)C)cc3)n2)s1	4.30	–	–	6	–	5.07	51.6 µM	–	CC50 [8]: 142 µM
CC(=O)c1cccc(Nc2nc(-c3sc(NC(=O)NCc4ccc(Cl)cc4)nc3C)cs2)c1	5.40	–	–	4.4	–	5.32	20.9 µM	–	–
CC(=O)c1cccc(Nc2nc(-c3sc(NC(=O)C(C)(C)C)nc3C)cs2)c1	6.49	71%	93%	29.4	inactive	6.57	7.94 µM	–	selectivity ratio [4]: 32.7; pEC50 (Echovirus E11): 6.14; pEC50 (enterovirus D68; Enterovirus D, read-out: EC50): 5.86; pEC50 (Poliovirus 1): > 5.85; CC50 [8]: 8.83 µM; pEC50 (rhinovirus B14): 5.31; pEC50 (rhinovirus A2): 5.70
CC(=O)Nc1nc(C)c(-c2csc(Nc3ccccc3)n2)s1	5.61	58%	81%	9.64	inactive	5.71	18.6 µM	–	–
CC(=O)Nc1nc(C)c(-c2csc(Nc3cccc(C(C)=O)c3)n2)s1	6.32	52%	37%	17.9	inactive	6.04	16.5 µM	–	selectivity ratio [4]: 10.6; pEC50 (Echovirus E11): 5.80; EC50 (enterovirus D68): Not Active; pEC50 (Poliovirus 1): 5.51; pEC50 (Coxsackievirus B3): 5.66; CC50 [8]: 9.73 µM; pEC50 (rhinovirus B14): < 3.57; EC50 (rhinovirus A2): Not Active
CC(=O)c1cccc(Nc2nc(-c3sc(NC(=O)c4ccc(C)cc4)nc3C)cs2)c1	< 4.30	–	–	–	–	< 4.25	–	–	–
CC(=O)c1cccc(Nc2nc(-c3sc(NC(=S)Nc4ccccc4)nc3C)cs2)c1	< 4.30	–	–	–	–	–	–	Not Active	–
CC(=O)c1cccc(Nc2nc(-c3sc(NC(=O)c4ccc(I)cc4)nc3C)cs2)c1	< 4.30	–	–	–	–	< 4.35	–	–	–
COc1cccc(Nc2nc(-c3sc(NC(C)=O)nc3C)cs2)c1	5.81	71%	51%	5.9	inactive	5.92	9.17 µM	–	–
CC(=O)c1cccc(NC(=S)Nc2cccc(NC(=O)C(C)(C)C)c2)c1	–	–	–	–	–	–	–	Not Active	IC50 [1]: Not Active
CC(=O)Nc1cccc(NC(=S)Nc2cccc(C(C)=O)c2)c1	–	–	–	–	–	–	–	Not Active	IC50 [1]: Not Active
CC(=O)c1cccc(Nc2nc(-c3sc(NC(=O)C(F)(F)F)nc3C)cs2)c1	4.66	73%	85%	12.9	inactive	5.70	25.8 µM	–	selectivity ratio [4]: 15; pEC50 (Echovirus E11): 5.45; pEC50 (Poliovirus 1): 5.54; pEC50 (Coxsackievirus B3): 5.41; CC50 [8]: 30.1 µM; pEC50 (rhinovirus B14): 4.97; pEC50 (rhinovirus A2): 4.97
COc1ccc(Cl)cc1Nc1nnc(-c2csc(NC(=O)C(C)(C)C)n2)o1	–	–	–	–	–	–	–	Not Active	IC50 [1]: Not Active
CC(=O)Nc1nc(C)c(-c2csc(Nc3ccc(C(C)=O)cc3)n2)s1	5.43	73%	100%	8.2	inactive	6.17	5.59 µM	–	–
CC(=O)c1cccc(Nc2nc(-c3sc(NC(=O)c4ccccc4)nc3C)cs2)c1	4.72	81%	54%	11.3	inactive	6.29	5.75 µM	–	Activity [2]: Active; selectivity ratio [4]: 23.1; pEC50 (Echovirus E11): 5.75; EC50 (enterovirus D68): Not Active; pEC50 (Poliovirus 1): 5.65; pEC50 (Coxsackievirus B3): 5.66; CC50 [8]: 11.8 µM; pEC50 (rhinovirus B14): < 3.64; pEC50 (rhinovirus A2): 5.69
CC(=O)c1cccc(Nc2nc(-c3sc(NC(=O)NC4CCCCC4)nc3C)cs2)c1	5.74	–	–	4.4	–	5.70	8.87 µM	–	–
CC(=O)c1cccc(Nc2nc(-c3sc(NC(=O)NC45CC6CC(CC(C6)C4)C5)nc3C)cs2)c1	4.91	–	–	–	–	–	–	Not Active	–
CC(=O)Nc1nc(C)c(-c2c[nH]c(Nc3cccc(C(C)=O)c3)n2)s1	< 4.30	–	–	–	–	< 4.04	85.7 µM	–	CC50 [8]: 64.2 µM
CC(=O)Nc1nc(C)c(-c2csc(Nc3cccc(O)c3)n2)s1	5.58	–	–	–	–	–	–	Not Active	–
COc1ccc(-c2c(C)nn3c(NCCN4CCOCC4)cc(C)nc23)cc1OC	–	–	–	–	–	–	–	–	pEC50 (Enterovirus A71 [11]): 6.14
CC(=O)c1cccc(Nc2nc(-c3sc(NC(=S)NC4CCCCC4)nc3C)cs2)c1	< 4.30	–	–	–	–	–	–	Not Active	–
COc1ccc(Cl)cc1Nc1nnc(-c2csc(NC(=O)C(C)(C)C)n2)s1	–	–	–	–	–	–	–	Not Active	IC50 [1]: Not Active
